From ChEMBL document CHEMBL4118234, “Synthesis and biological evaluation of irreversible EGFR tyrosine kinase inhibitors containing pyrido[3,4-d]pyrimidine scaffold” (Bioorg Med Chem, 2018)

Columns and labels:
[1] = Solubility of the compound; format: physicochemical
[2] = target: Epidermal growth factor receptor (Homo sapiens, UniProt P00533, C797S/L858R/T790M); test: Inhibition of EGFR L858R/T790M/C797S triple mutant (unknown origin) using Poly(Glu,Tyr) as substrate after 40 mins by Kinase-Glo luminescence assay
HCC827 [3] = test: Antiproliferative activity against human HCC827 cells harboring EGFR E746 to A750 deletion mutant after 72 hrs by MTT assay; format: functional, cell-based; conditions: HCC827, 72 h
Procedure, shortened: (§1)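 Cells were kept in RPMI-1640 with 10% heat-inactivated FBS, plus 1% of 100 mM sodium pyruvate for HCC827, at 37 °C and 5% CO2. They were seeded at 3000-5000 per well and pre-incubated 24 h. Final compound concentrations were 0.33, 1, 33, 100, 333, 1000, 3333, 10000 nM for 72 h. MTT was added for 4 h, formazan dissolved in DMSO, and OD read at 490 nm. Inhibition ratios were taken against control culture, and IC50 calculated from them. At least three experiments were run in triplicate.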

A549 = test: Cytotoxicity against human A549 cells harboring wild type EGFR assessed as reduction in cell viability after 72 hrs by MTT assay; format: cell-based; conditions: A549, 72 h; procedure, shortened: as §1
NCI-H1975 [4] = test: Antiproliferative activity against human NCI-H1975 cells harboring EGFR L858R/T790M double mutant after 72 hrs by MTT assay; format: functional, cell-based; conditions: NCI-H1975, 72 h; procedure, shortened: as §1
[5] = target: Epidermal growth factor receptor (Homo sapiens, UniProt P00533, L858R/T790M); test: Inhibition of EGFR L858R/T790M double mutant (unknown origin) using Poly(Glu,Tyr) as substrate after 40 mins by Kinase-Glo luminescence assay
[6] = target: Epidermal growth factor receptor (Homo sapiens, UniProt P00533, L858R); test: Inhibition of EGFR L858R mutant (unknown origin) using Poly(Glu,Tyr) as substrate after 40 mins by Kinase-Glo luminescence assay
[7] = tested on: Epidermal growth factor receptor (Homo sapiens), P00533 [L858R,T790M,C797S]; test: Inhibition of EGFR L858R/T790M/C797S triple mutant (unknown origin) at 500 nM using Poly(Glu,Tyr) as substrate after 40 mins by Kinase-Glo luminescence assay relative to control
Procedure, shortened: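 The reaction ran 40 min at 30 °C in 40 mM Tris pH 7.4, 10 mM MgCl2, 0.1 mg/mL BSA, 1 mM DTT, 10 µM ATP, 25 ng kinase, and 0.2 mg/mL poly(Glu,Tyr); final DMSO was 1%. Remaining ATP was read by Kinase-Glo Plus luminescence. Inhibition was scored relative to no-compound and no-enzyme signals. At least two experiments were run.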

[8] = target: Epidermal growth factor receptor (Homo sapiens, UniProt P00533); test: Inhibition of wild type EGFR (unknown origin) using Poly(Glu,Tyr) as substrate after 40 mins by Kinase-Glo luminescence assay
HCC827 [9] = test: Induction of apoptosis in human HCC827 cells harboring EGFR E746 to A750 deletion mutant assessed as early apoptotic cells at 3 uM after 24 hrs by Annexin V-FITC/propidium iodide staining based flow cytometry (reference value: 1.34 to 1.67%); format: functional
HCC827 [10] = test: Induction of apoptosis in human HCC827 cells harboring EGFR E746 to A750 deletion mutant assessed as late apoptotic cells at 3 uM after 24 hrs by Annexin V-FITC/propidium iodide staining based flow cytometry (reference value: 23.66 to 27.14%); format: functional
HCC827 [11] = test: Antiproliferative activity against human HCC827 cells harboring EGFR E746 to A750 deletion mutant at 10 uM after 72 hrs by MTT assay relative to control; format: functional; procedure, shortened: as §1
NCI-H1975 [12] = test: Antiproliferative activity against human NCI-H1975 cells harboring EGFR L858R/T790M double mutant at 10 uM after 72 hrs by MTT assay relative to control; format: functional; procedure, shortened: as §1

Chain of Epidermal growth factor receptor (Homo sapiens), P00533 [L858R,T790M,C797S] (P00533 whole entry T790M/C797S/L858R): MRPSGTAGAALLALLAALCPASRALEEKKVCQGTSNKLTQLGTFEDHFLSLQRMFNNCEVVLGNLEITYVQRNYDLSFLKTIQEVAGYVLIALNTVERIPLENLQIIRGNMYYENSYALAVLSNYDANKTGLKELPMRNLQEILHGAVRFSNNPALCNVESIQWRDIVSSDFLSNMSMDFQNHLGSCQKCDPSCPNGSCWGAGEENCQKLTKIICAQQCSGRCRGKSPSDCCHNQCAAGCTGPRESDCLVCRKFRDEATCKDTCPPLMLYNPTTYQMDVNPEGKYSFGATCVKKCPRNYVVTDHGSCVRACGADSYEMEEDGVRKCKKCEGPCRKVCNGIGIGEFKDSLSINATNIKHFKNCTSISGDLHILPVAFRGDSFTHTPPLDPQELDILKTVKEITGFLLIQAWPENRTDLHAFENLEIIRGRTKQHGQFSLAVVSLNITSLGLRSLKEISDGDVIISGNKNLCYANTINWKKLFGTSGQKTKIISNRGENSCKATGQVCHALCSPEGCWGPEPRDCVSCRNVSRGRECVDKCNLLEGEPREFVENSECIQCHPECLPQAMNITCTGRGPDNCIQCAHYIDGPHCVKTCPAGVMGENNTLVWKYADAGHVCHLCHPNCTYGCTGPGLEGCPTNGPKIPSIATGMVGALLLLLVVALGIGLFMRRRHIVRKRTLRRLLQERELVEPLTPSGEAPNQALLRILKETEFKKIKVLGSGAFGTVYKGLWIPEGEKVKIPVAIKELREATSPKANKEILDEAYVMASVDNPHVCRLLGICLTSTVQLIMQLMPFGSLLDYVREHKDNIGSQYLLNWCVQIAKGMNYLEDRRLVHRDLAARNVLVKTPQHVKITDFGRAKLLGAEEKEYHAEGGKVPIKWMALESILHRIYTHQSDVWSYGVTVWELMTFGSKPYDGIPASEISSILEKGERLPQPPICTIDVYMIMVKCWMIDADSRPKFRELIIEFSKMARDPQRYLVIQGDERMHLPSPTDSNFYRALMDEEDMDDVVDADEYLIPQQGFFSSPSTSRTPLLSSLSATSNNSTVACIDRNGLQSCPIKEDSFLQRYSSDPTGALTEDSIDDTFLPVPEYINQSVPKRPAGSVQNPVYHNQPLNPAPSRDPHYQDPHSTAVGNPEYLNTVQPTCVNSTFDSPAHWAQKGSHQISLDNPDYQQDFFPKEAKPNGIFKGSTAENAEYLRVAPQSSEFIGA
Chain of Epidermal growth factor receptor (Homo sapiens, UniProt P00533, L858R/T790M) (P00533 25-1210 T790M/L858R limits assumed): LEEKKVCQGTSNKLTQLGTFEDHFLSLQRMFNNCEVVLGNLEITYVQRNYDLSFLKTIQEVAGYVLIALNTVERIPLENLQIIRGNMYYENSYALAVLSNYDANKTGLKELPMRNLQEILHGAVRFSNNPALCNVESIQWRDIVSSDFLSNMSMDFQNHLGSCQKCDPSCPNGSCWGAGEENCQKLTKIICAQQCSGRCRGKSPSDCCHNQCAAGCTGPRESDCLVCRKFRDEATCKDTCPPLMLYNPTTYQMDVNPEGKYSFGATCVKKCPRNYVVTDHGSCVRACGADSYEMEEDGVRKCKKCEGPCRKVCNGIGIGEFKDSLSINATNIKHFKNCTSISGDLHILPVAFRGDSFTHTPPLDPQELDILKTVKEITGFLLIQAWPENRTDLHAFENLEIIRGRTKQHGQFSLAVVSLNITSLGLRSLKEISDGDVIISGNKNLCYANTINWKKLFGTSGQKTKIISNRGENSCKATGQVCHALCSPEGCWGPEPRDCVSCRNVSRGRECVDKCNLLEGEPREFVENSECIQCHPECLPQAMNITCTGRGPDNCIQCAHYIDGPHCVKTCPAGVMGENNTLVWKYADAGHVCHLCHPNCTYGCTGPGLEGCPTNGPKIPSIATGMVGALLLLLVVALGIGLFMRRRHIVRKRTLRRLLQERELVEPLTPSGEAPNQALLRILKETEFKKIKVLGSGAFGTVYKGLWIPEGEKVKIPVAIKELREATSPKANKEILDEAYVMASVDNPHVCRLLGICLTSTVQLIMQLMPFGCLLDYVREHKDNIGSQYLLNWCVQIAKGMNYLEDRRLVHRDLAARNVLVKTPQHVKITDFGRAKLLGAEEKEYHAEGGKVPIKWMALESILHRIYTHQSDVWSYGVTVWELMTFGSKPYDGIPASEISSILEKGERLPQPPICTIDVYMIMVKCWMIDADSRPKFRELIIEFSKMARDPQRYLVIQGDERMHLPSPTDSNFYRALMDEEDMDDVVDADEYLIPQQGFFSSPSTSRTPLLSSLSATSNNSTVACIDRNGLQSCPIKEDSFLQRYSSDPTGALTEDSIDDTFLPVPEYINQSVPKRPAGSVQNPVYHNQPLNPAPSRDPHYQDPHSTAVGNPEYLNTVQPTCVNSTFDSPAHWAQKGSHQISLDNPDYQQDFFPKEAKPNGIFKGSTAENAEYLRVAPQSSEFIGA
Chain of Epidermal growth factor receptor (Homo sapiens, UniProt P00533, C797S/L858R/T790M) (P00533 25-1210 T790M/C797S/L858R limits assumed): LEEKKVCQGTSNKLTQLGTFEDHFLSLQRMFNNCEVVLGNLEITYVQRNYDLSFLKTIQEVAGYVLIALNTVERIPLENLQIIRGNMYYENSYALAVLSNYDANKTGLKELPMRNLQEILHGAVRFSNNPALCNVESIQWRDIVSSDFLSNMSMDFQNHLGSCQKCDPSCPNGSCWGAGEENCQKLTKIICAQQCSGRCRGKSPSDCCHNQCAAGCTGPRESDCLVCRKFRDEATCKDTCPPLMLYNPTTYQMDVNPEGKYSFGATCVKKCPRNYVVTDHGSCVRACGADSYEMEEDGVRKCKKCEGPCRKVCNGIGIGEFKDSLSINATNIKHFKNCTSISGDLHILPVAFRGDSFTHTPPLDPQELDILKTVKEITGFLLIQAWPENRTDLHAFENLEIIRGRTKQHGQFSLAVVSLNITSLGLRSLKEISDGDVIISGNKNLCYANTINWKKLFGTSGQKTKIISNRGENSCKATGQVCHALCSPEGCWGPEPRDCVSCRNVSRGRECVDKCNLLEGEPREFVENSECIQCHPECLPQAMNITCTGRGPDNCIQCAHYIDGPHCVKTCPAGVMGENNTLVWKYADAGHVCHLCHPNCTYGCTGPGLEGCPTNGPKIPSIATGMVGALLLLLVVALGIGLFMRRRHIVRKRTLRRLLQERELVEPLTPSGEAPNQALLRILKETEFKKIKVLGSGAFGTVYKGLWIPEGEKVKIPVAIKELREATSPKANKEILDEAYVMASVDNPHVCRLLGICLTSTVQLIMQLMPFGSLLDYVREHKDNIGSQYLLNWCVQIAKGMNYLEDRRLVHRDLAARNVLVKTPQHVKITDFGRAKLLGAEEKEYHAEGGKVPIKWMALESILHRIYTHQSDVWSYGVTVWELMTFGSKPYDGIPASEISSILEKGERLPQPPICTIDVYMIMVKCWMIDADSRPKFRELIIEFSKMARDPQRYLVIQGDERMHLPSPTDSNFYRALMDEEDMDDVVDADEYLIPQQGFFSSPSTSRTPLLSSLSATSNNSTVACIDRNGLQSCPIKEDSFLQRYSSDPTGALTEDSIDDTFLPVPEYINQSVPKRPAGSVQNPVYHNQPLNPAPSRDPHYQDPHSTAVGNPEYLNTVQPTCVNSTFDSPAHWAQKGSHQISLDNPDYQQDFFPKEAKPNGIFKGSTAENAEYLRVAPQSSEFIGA
Chain of Epidermal growth factor receptor (Homo sapiens, UniProt P00533) (P00533 whole entry): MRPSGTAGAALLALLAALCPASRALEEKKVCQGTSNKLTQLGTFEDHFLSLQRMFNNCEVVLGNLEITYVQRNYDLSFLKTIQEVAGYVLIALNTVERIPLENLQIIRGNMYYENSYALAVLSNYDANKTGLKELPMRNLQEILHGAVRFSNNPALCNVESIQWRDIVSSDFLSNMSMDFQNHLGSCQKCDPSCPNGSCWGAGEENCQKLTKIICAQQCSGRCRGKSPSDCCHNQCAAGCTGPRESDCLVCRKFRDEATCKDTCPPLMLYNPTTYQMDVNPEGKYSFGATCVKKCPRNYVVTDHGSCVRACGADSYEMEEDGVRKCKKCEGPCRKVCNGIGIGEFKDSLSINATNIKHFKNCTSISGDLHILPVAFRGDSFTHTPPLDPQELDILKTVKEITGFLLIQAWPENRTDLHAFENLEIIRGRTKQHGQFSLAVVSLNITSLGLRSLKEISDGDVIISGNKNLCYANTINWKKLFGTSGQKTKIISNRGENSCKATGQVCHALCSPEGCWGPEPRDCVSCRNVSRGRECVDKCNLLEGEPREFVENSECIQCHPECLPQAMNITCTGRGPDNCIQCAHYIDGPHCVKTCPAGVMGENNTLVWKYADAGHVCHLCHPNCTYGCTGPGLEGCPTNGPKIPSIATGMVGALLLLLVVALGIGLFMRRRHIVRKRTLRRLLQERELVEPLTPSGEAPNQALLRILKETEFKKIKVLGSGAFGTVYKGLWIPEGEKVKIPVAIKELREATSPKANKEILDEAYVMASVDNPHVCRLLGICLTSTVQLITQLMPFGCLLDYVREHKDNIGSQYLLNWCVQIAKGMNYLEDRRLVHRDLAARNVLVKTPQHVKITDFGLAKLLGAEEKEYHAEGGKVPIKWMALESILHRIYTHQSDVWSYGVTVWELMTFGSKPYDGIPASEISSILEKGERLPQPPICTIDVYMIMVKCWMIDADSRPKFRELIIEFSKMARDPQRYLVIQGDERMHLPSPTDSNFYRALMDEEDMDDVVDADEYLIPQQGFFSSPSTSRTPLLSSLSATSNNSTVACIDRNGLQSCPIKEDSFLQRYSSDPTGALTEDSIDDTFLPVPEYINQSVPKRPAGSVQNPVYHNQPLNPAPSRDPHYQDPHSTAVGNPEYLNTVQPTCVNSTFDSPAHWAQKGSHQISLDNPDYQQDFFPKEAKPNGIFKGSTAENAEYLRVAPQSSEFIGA

solubility [1] | IC50 (HCC827 [3]) | IC50 (NCI-H1975 [4]) | IC50 [5] | IC50 [6] | IC50 [8] | Compound | IC50 (A549) | further results
Soluble | 0.054 µM | 1.75 µM | 0.164 µM | 0.0065 µM | 0.0054 µM | C=CC(=O)N[C@@H]1CCCN(c2nc(Nc3ccccc3)nc3cnc(Nc4ccc(N5CCN(C)CC5)cn4)cc23)C1 | 0.81 µM | IC50 [2]: > 0.5 µM; inhibition [7]: < 50%
 | > 10 µM |  |  |  |  | C=CC(=O)N[C@@H]1CCN(c2ncnc3cnc(Nc4ccc(N5CCN(C)CC5)cc4OC)cc23)C1 |  | Activity (HCC827 [11]): <50%
Insoluble | 8.7 µM |  |  |  |  | C=CC(=O)Nc1cccc(Nc2cc3c(N4CCCC4)nc(OCC4CCOCC4)nc3cn2)n1 |  | 
Soluble | 0.069 µM | 0.85 µM | 0.0265 µM | 0.0032 µM | 0.0015 µM | C=CC(=O)N[C@H]1CCN(c2nc(Nc3ccccc3)nc3cnc(Nc4ccc(N5CCN(C)CC5)cn4)cc23)C1 | 0.64 µM | IC50 [2]: 0.285 µM
Insoluble | > 10 µM |  |  |  |  | C=CC(=O)Nc1cccc(Nc2cc3c(N4CCCC4)nc(Nc4ccccc4)nc3cn2)n1 |  | Activity (HCC827 [11]): <50%
 | > 10 µM |  |  |  |  | C=CC(=O)N[C@@H]1CCN(c2ncnc3cnc(Nc4ccc(OCCOC)cc4OC)cc23)C1 |  | Activity (HCC827 [11]): <50%
Insoluble | > 10 µM |  |  |  |  | C=CC(=O)Nc1cccc(Nc2cc3c(N4CCCC4)nc(Nc4cccc(F)c4)nc3cn2)n1 |  | Activity (HCC827 [11]): <50%
 | 3.52 µM | > 10 µM |  |  |  | C=CC(=O)N[C@@H]1CCN(c2ncnc3cnc(Nc4ccc(N5CCN(C)CC5)cn4)cc23)C1 |  | Activity (NCI-H1975 [12]): <50%
Insoluble | > 10 µM |  |  |  |  | C=CC(=O)Nc1cccc(Nc2cc3c(N4CCCC4)nc(OCC4CCCCC4)nc3cn2)n1 |  | 
Soluble | 0.073 µM | 1.4 µM | 0.361 µM | 0.0142 µM | 0.012 µM | C=CC(=O)N[C@H]1CCCN(c2nc(Nc3ccccc3)nc3cnc(Nc4ccc(N5CCN(C)CC5)cn4)cc23)C1 | 0.81 µM | IC50 [2]: > 0.5 µM; inhibition [7]: < 50%
Soluble | 0.27 µM | 0.86 µM | 0.238 µM | 0.0108 µM | 0.0099 µM | C=CC(=O)N1CC[C@H](Nc2nc(Nc3ccccc3)nc3cnc(Nc4ccc(N5CCN(C)CC5)cn4)cc23)C1 | 1.67 µM | IC50 [2]: > 0.5 µM; inhibition [7]: < 50%
Insoluble | > 10 µM |  |  |  |  | C=CC(=O)Nc1cccc(Nc2cc3c(N4CCCC4)nc(OCc4ccc(F)cc4)nc3cn2)n1 |  | 
 | > 10 µM |  |  |  |  | C=CC(=O)N[C@@H]1CCN(c2ncnc3cnc(Nc4ccc(OCCN(C)C)cc4OC)cc23)C1 |  | Activity (HCC827 [11]): <50%
Insoluble | > 10 µM |  |  |  |  | C=CC(=O)Nc1cccc(Nc2cc3c(N4CCCC4)nc(OCc4ccccc4)nc3cn2)n1 |  | 
Soluble | 0.02 µM | 1.44 µM | 0.0366 µM | 0.0047 µM | 0.0027 µM | C=CC(=O)N[C@@H]1CCN(c2nc(Nc3ccccc3)nc3cnc(Nc4ccc(N5CCN(C)CC5)cn4)cc23)C1 | 1.19 µM | 
Soluble | 0.17 µM | 0.44 µM | 0.106 µM | 0.0046 µM | 0.0033 µM | C=CC(=O)N1CC[C@@H](Nc2nc(Nc3ccccc3)nc3cnc(Nc4ccc(N5CCN(C)CC5)cn4)cc23)C1 | 0.65 µM | IC50 [2]: > 0.5 µM; inhibition [7]: < 50%
Insoluble | 2.74 µM |  |  |  |  | C=CC(=O)Nc1cccc(Nc2cc3c(N4CCCC4)nc(OC4CCOCC4)nc3cn2)n1 |  | 

Compound | solubility [1] | IC50 (HCC827 [3]) | IC50 (NCI-H1975 [4]) | IC50 [5] | IC50 [6] | IC50 [8] | IC50 (A549) | further results
C=CC(=O)Nc1cc(Nc2nccc(-c3cn(C)c4ccccc34)n2)c(OC)cc1N(C)CCN(C)C [OSIMERTINIB] |  | 0.027 µM | […] |  |  |  | 0.53 µM | Activity (HCC827 [9]): 8.28%; Activity (HCC827 [10]): 68.1%
